The structures appear in SMILES notation. Calls of active or inactive are those of the source. The calls are words filed in the database; no cut-off is given here.

Consider 2 compounds from ChEMBL document CHEMBL4325910, “Design and synthesis of rosiglitazone-ferulic acid-nitric oxide donor trihybrids for improving glucose tolerance” (Eur J Med Chem, 2019).

Data set [1] has as its system Mus musculus. Nature of the data set: Cardioprotective activity in db/db BKS.Cg-Dock7m +/+ Leprdb/J mouse assessed as decrease in serum cTnI level at 27 umol/kg, po administered as daily dose via gavage for 18 days by ELISA. In kind it is functional, organism-based. In outline: (§1)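 db/db mice were gavaged daily for 18 days in 0.5% CMC-Na, with vehicle-treated model and C57BL/6 control groups. Tail vein blood was collected and serum TNF-α and cTnI measured by commercial ELISA kits. Six individual experiments, mean ± SD, one-way ANOVA.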

In data set [2] the test system is 3T3-L1. Nature of the data set: Inhibition of ROS production in TNF-alpha-induced insulin resistant mouse 3T3L1 cells at 10 uM after 48 hrs in presence of nitric oxide scavenger C-PTIO by DCFH-DA dye-based fluorescence assay. In kind it is functional, cell-based.
For data set [3], the system named is Platelet. Put plainly: Antiplatelet activity in platelet rich plasma (unknown origin) assessed as inhibition of arachidonic acid-induced platelet aggregation at 16 mM relative to control. In kind it is functional.
Data set [4] is described as follows: Metabolic stability in Sprague-Dawley rat plasma after 0.5 hrs by HPLC analysis. The format is ADME, cell-free. In outline: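 Compound (100 μM final; 100 mM DMSO stock diluted 1:1000) was incubated in triplicate in SD rat plasma at 37 °C with shaking for 0–24 h. Acetonitrile (3 volumes) was added, samples centrifuged and supernatants run on HPLC. Gradient was ammonium acetate pH 3.5/acetonitrile, 1.0 mL/min, detection at 254 nm.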

Data set [5] is described as follows: Toxicity in ICR mouse assessed mouse mortality at 5000 mg/kg, po administered as single dose via gavage treated on day 1 and measured daily up to 14 days. The format is organism-based. The note with it: in vivo, 336 h. In outline: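 Mice of both sexes, 7 weeks old, were randomized and given one oral gavage dose on day 1. Dose levels were 500, 1000, 2000, 3000, 4000 or 5000 mg/kg, or 2000, 4000 and 5000 mg/kg, with n = 10 per group. Behaviour, health and mortality were checked daily for 14 days, and total deaths were counted on day 14. LD50 was calculated with 95% confidence limits.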

The subject of data set [6] is Platelet. Nature of the data set: Antiplatelet activity in platelet rich plasma (unknown origin) assessed as inhibition of ADP-induced platelet aggregation at 1 mM relative to control. The format is functional.
The nature of data set [7]: Drug metabolism in Sprague-Dawley rat plasma after 0.5 hrs by HPLC analysis. The format is ADME, cell-free. The following applies: read-out: Drug metabolism. In outline: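 100 mM DMSO stock was diluted 1:1000 into SD rat plasma, in triplicate. Incubated with shaking at 37 °C for 0–24 h, then stopped with three volumes of acetonitrile and centrifuged.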
A short description of data set [8]: Toxicity in spontaneous db/db BKS.Cg-Dock7m +/+ Leprdb/J mouse assessed as body weight gain at 13.5 umol/kg, po administered as daily dose via gavage treated for 18 days measured post last dose (reference value: 5.6 +/- 2.1 g). The format is organism-based. The note with it: in vivo, 432 h.
Data set [9] relates to 3T3-L1. Nature of the data set: Induction of GSH level in TNF-alpha-induced insulin resistant mouse 3T3L1 cells at 3 to 10 uM after 48 hrs. In kind it is functional, cell-based. In outline: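 3T3-L1 preadipocytes were differentiated, and mature adipocytes made insulin resistant with TNF-α (4 ng/mL) daily for 4 days. Cells were then treated in triplicate for 48 h, with or without 20 μM C-PTIO. Lysate GSH, SOD and MDA were measured with kits. Three experiments, mean ± SD.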

The test system of data set [10] is Platelet. Put plainly: Antiplatelet activity in platelet rich plasma (unknown origin) assessed as inhibition of ADP-induced platelet aggregation at 3.2 mM relative to control. The format is functional.
Data set [11] concerns Platelet. Put plainly: Antiplatelet activity in platelet rich plasma (unknown origin) assessed as inhibition of arachidonic acid-induced platelet aggregation at 0.2 mM relative to control. In kind it is functional.
The subject of data set [12] is Mus musculus. Put plainly: Cardioprotective activity in db/db BKS.Cg-Dock7m +/+ Leprdb/J mouse assessed as decrease in serum TNF-alpha level at 27 umol/kg, po administered as daily dose via gavage treated for 18 days by ELISA. In kind it is functional, organism-based. In outline:
as §1
(In an ELISA, binding on a coated surface is turned into a signal by an enzyme label.)

Data set [13] can be described thus: Metabolic stability in human liver microsomes after 6 hrs in presence of NADPH by HPLC analysis. In kind it is ADME, Microsome. The note with it: read-out: Stability. In outline: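 Compound (100 mM DMSO stock) was added in triplicate to 0.1 M phosphate buffer pH 7.4 with 3.3 mM MgCl2 and human liver microsomes, then preincubated 5 min at 37 °C. NADPH (1.3 mM stock) was added and incubation continued 0, 0.5, 1, 2 or 6 h. Acetonitrile quench, then HPLC at 254 nm.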
(In general: Liver microsomes are a subcellular fraction often used to study metabolism.)

In data set [14] the test system is Platelet. Nature of the data set: Antiplatelet activity in platelet rich plasma (unknown origin) assessed as inhibition of ADP-induced platelet aggregation at 0.2 mM relative to control. The format is functional.

With `CN(CCOc1ccc(CC2SC(=O)NC2=O)cc1)c1ccccn1` (centres undefined) [ROSIGLITAZONE], the result with Mus musculus [1] was Active. Moreover, the inhibition entry with 3T3-L1 [2] is “inactive”. Further, the inhibition at 16000 µM in the data set on Platelet [3] amounted to 67.2%. The Stability in data set [4] was 20%. The Activity result in data set [5] is “Toxic”. Besides, in the data set on Platelet [6], the inhibition at 1000 µM was determined as 6.1%.

Consider `CCN(CC)/[N+]([O-])=N/OCOC(=O)/C=C/c1ccc(OC(=O)OCN2C(=O)SC(Cc3ccc(OCCN(C)c4ccccn4)cc3)C2=O)c(OC)c1` (centres undefined), for which the metabolised at 0.5 h in data set [7] stood at 23%. Further, the Activity in data set [8] came out at 4 g. Also, the outcome in the data set on 3T3-L1 [9] and with Mus musculus [12] was Active. Further, the inhibition at 3200 µM in the data set with Platelet [10] came out at 57.3%. For the same compound, the inhibition at 200 µM turned out to be 30.2% in the data set on Platelet [11] and 9.9% in the data set on Platelet [14]. In addition, the remaining at 6 h in data set [13] turned out to be 82%.

One may read the inhibition as the change of the read-out against control, counted positive when it falls.
